In brackets after ≈: the same amount, converted by molar mass. Activity calls are given as the source filed them. The rule behind the calls is not given here.
What was measured:
Type in all cases: functional
Bacillus subtilis = assay: Antibacterial activity against Bacillus subtilis RCMB 010063 assessed as growth inhibition after 24 hrs by twofold serial dilution method; settings: RCMB 010063, 24 h
In short: (§1)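 Broth microdilution in Müller–Hinton broth, 96-well plates. Only compounds giving disc-diffusion zones >10 mm were tested. DMF stocks (1000 µg/mL) were diluted twofold to a final 500–0.007 µg/mL, with about 10^6 CFU/mL bacteria. Sealed plates ran 24 h at 37 °C in a humid chamber. MIC was the lowest concentration with no visible turbidity. DMF and uninoculated-medium controls were included.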

[1] = test system: Staphylococcus epidermidis; assay: Antibacterial activity against Staphylococcus epidermidis RCMB 010024 assessed as growth inhibition after 24 hrs by twofold serial dilution method; settings: RCMB 010024, 24 h; in short: as §1
Enterococcus faecalis = assay: Antibacterial activity against Enterococcus faecalis RCMB 010068 assessed as growth inhibition after 24 hrs by twofold serial dilution method; settings: RCMB 010068, 24 h; in short: as §1
Streptococcus pyogenes = assay: Antibacterial activity against Streptococcus pyogenes RCMB 010015 assessed as growth inhibition after 24 hrs by twofold serial dilution method; in short: as §1
Staphylococcus aureus = assay: Antibacterial activity against Staphylococcus aureus RCMB 010027 assessed as growth inhibition after 24 hrs by twofold serial dilution method; settings: RCMB 010027, 24 h; in short: as §1
Proteus vulgaris = assay: Antibacterial activity against Proteus vulgaris RCMB 010085 assessed as growth inhibition after 24 hrs by twofold serial dilution method; in short: as §1
Pseudomonas aeruginosa = assay: Antibacterial activity against Pseudomonas aeruginosa RCMB 010043 assessed as growth inhibition after 24 hrs by twofold serial dilution method; in short: as §1
Candida albicans = assay: Antifungal activity against Candida albicans RCMB 05035 assessed as growth inhibition after 48 hrs by twofold serial dilution method
In short: (§2)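 Fungi were tested by microdilution in Sabouraud liquid medium. Only compounds with disc-diffusion zones >10 mm went on to this test. DMF stocks (1000 µg/mL) were serially diluted twofold to 500–0.007 µg/mL. Sealed plates were held 48 h at 25 °C in a humid chamber. MIC was the lowest concentration without visible turbidity. DMF and uninoculated-medium controls ran in parallel.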

Talaromyces marneffei = assay: Antifungal activity against Penicillium marneffei RCMB 01267 assessed as growth inhibition after 48 hrs by twofold serial dilution method; settings: RCMB 01267, 48 h; in short: as §2
Klebsiella pneumoniae = assay: Antibacterial activity against Klebsiella pneumoniae RCMB 010093 assessed as growth inhibition after 24 hrs by twofold serial dilution method; in short: as §1
Geotrichum candidum = assay: Antifungal activity against Geotricum candidum RCMB 05096 assessed as growth inhibition after 48 hrs by twofold serial dilution method; settings: RCMB 05096, 48 h; in short: as §2
Shigella flexneri = assay: Antibacterial activity against Shigella flexneri RCMB 0100542 assessed as growth inhibition after 24 hrs by twofold serial dilution method; in short: as §1
Neisseria gonorrhoeae = assay: Antibacterial activity against Neisseria gonorrhoeae RCMB 010076 assessed as growth inhibition after 24 hrs by twofold serial dilution method; in short: as §1
Aspergillus clavatus = assay: Antifungal activity against Aspergillus clavatus RCMB 02593 assessed as growth inhibition after 48 hrs by twofold serial dilution method; settings: RCMB 02593, 48 h; in short: as §2
Aspergillus fumigatus = assay: Antifungal activity against Aspergillus fumigatus RCMB 02564 assessed as growth inhibition after 48 hrs by twofold serial dilution method; settings: RCMB 02564, 48 h; in short: as §2

Row | Compound | MIC (Bacillus subtilis) | MIC [1] | MIC (Enterococcus faecalis) | MIC (Staphylococcus aureus) | MIC (Proteus vulgaris; RCMB 010085, 24 h) | MIC (Pseudomonas aeruginosa) | MIC (Candida albicans; RCMB 05035, 48 h) | MIC (Talaromyces marneffei) | MIC (Klebsiella pneumoniae; RCMB 010093, 24 h) | MIC (Geotrichum candidum) | MIC (Shigella flexneri) | MIC (Streptococcus pyogenes) | MIC (Neisseria gonorrhoeae) | MIC (Aspergillus clavatus) | MIC (Aspergillus fumigatus) | MIC (Proteus vulgaris) | MIC (Klebsiella pneumoniae) | other results
1 | CC1(C)S[C@@H]2[C@H](NC(=O)[C@H](N)c3ccccc3)C(=O)N2[C@H]1C(=O)O [AMPICILLIN] | 0.007 µg/mL (≈ 0.02 µM) | 0.48 µg/mL (≈ 1.37 µM) | 1.95 µg/mL (≈ 5.58 µM) | 0.06 µg/mL (≈ 0.172 µM) |  |  |  |  |  |  |  |  |  |  |  |  |  | MIC (Streptococcus pyogenes; RCMB 010015, 24 h): 0.24 µg/mL (≈ 0.687 µM)
2 | Cc1nc(-c2cccnc2)sc1C(=O)/C=C/c1ccc(F)cc1F | 15.6 µg/mL (≈ 45.7 µM) | 31.2 µg/mL (≈ 91.3 µM) | 250 µg/mL (≈ 730 µM) | 31.2 µg/mL (≈ 91.3 µM) | 62.5 µg/mL (≈ 183 µM) | inactive | 500 µg/mL (≈ 1460 µM) | 62.5 µg/mL (≈ 183 µM) | 31.2 µg/mL (≈ 91.3 µM) | 62.5 µg/mL (≈ 183 µM) | inactive | inactive | inactive | 125 µg/mL (≈ 365 µM) | 62.5 µg/mL (≈ 183 µM) |  |  | 
3 | Cc1nc(-c2cccnc2)sc1C(=O)/C=C/c1ccccc1 | 31.2 µg/mL (≈ 102 µM) | 31.2 µg/mL (≈ 102 µM) | 500 µg/mL (≈ 1630 µM) | 62.5 µg/mL (≈ 204 µM) | 62.5 µg/mL (≈ 204 µM) | inactive | 500 µg/mL (≈ 1630 µM) | 125 µg/mL (≈ 408 µM) | 62.5 µg/mL (≈ 204 µM) | 62.5 µg/mL (≈ 204 µM) |  | inactive | inactive | 125 µg/mL (≈ 408 µM) | 125 µg/mL (≈ 408 µM) |  |  | MIC (Shigella flexneri; RCMB 0100542, 24 h): 125 µg/mL (≈ 408 µM)
4 | Cc1nc(-c2cccnc2)sc1C(=O)/C=C/c1ccccc1[N+](=O)[O-] | 0.97 µg/mL (≈ 2.76 µM) | 0.97 µg/mL (≈ 2.76 µM) | 62.5 µg/mL (≈ 178 µM) | 3.9 µg/mL (≈ 11.1 µM) | 7.81 µg/mL (≈ 22.2 µM) |  | 31.2 µg/mL (≈ 88.9 µM) | 15.8 µg/mL (≈ 45.1 µM) | 0.97 µg/mL (≈ 2.76 µM) | 7.81 µg/mL (≈ 22.2 µM) |  |  |  | 31.2 µg/mL (≈ 88.9 µM) | 7.81 µg/mL (≈ 22.2 µM) |  |  | MIC (Pseudomonas aeruginosa; RCMB 010043, 24 h): 125 µg/mL (≈ 356 µM); MIC (Shigella flexneri; RCMB 0100542, 24 h): 7.81 µg/mL (≈ 22.2 µM); MIC (Streptococcus pyogenes; RCMB 010015, 24 h): 62.5 µg/mL (≈ 178 µM); MIC (Neisseria gonorrhoeae; RCMB 010076, 24 h): 125 µg/mL (≈ 356 µM)
5 | Cc1nc(-c2cccnc2)sc1C1=NNC(c2ccc(F)cc2F)C1 (stereo not given) | 62.5 µg/mL (≈ 175 µM) | 125 µg/mL (≈ 351 µM) | 125 µg/mL (≈ 351 µM) | 125 µg/mL (≈ 351 µM) |  | inactive |  | 250 µg/mL (≈ 701 µM) |  | 125 µg/mL (≈ 351 µM) | inactive | inactive | inactive | 125 µg/mL (≈ 351 µM) | 125 µg/mL (≈ 351 µM) | inactive | inactive | MIC (Candida albicans): inactive
6 | GENTAMICIN |  |  |  |  |  | 31.2 µg/mL |  |  |  |  | 0.48 µg/mL |  | 7.81 µg/mL |  |  | 1.95 µg/mL | 0.24 µg/mL | 
7 | C[C@@H]1[C@H](O)[C@@H](C)/C=C/C=C/C=C/C=C/C=C/C=C/C=C/[C@H](O[C@@H]2O[C@H](C)[C@@H](O)[C@H](N)[C@@H]2O)C[C@@H]2O[C@](O)(C[C@@H](O)C[C@@H](O)[C@H](O)CC[C@@H](O)C[C@@H](O)CC(=O)O[C@H]1C)C[C@H](O)[C@H]2C(=O)O [AMPHOTERICIN B] |  |  |  |  |  |  | 0.24 µg/mL (≈ 0.26 µM) | 1.95 µg/mL (≈ 2.11 µM) |  | 0.48 µg/mL (≈ 0.519 µM) |  |  |  | 1.95 µg/mL (≈ 2.11 µM) | 0.97 µg/mL (≈ 1.05 µM) |  |  | 
8 | Cc1nc(-c2cccnc2)sc1C1=NNC(c2ccccc2)C1 (stereo not given) | 62.5 µg/mL (≈ 195 µM) | 62.5 µg/mL (≈ 195 µM) | 125 µg/mL (≈ 390 µM) | 125 µg/mL (≈ 390 µM) |  | inactive |  | 250 µg/mL (≈ 780 µM) |  | 62.5 µg/mL (≈ 195 µM) | inactive | inactive | inactive | 62.5 µg/mL (≈ 195 µM) | 125 µg/mL (≈ 390 µM) | inactive | inactive | MIC (Candida albicans): inactive
